Results taken from article PMC3445775 (Hepatology (Baltimore, Md.), 2012).
“Also recorded” adds a separate entry of the source. Each block holds one compound with its values, some of them ahead of it.

Experiments:
human FATP5 = target: T1, human FATP5 (Homo sapiens, UniProt Q9Y2P5); type: cell-based
T1 sequence (Q9Y2P5 1-690): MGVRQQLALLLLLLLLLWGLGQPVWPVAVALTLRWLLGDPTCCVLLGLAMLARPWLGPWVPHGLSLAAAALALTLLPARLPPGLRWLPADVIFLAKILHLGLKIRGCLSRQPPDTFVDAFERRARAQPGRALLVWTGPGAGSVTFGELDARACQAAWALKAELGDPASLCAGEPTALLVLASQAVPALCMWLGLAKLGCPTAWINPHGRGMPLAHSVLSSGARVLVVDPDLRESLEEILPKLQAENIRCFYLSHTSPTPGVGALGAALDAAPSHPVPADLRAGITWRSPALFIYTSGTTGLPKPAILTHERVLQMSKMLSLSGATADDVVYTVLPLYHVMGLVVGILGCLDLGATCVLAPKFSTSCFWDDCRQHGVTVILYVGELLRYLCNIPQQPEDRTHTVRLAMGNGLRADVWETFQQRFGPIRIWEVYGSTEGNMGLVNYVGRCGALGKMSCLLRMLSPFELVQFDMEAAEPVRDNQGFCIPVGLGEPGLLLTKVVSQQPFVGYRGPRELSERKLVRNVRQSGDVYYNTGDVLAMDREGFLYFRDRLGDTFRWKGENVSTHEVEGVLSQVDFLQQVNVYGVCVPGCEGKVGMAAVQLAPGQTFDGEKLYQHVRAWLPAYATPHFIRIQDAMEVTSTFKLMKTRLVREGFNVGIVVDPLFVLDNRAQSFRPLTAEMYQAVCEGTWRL
Summary of the method: (§1)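 HEK-293 cells stably expressing human FATP4, FATP2 or FATP5 were maintained in DMEM/10% FBS with 1 mg/ml G418. Cells were plated at 30,000–50,000/well overnight to 50–70% confluency. They were preincubated 30 min (5% CO2) with test compound, diluted from DMSO stock into HBSS with 20 mM HEPES, 4.5 g/L glucose and 0.1% fatty-acid-free BSA. Compound in quencher mix containing 2 μM C1-BODIPY-C12 was then added. Fluorescence (ex 488/em 515 nm, bottom read) was recorded every 2 min for 2 h, and uptake velocities were derived by linear regression.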

human FATP2 = human FATP2 (Homo sapiens, UniProt O14975); type: cell-based
Summary of the method: as §1

hsFATP4 = hsFATP4 (Homo sapiens, UniProt Q6P1M0); assay: Quencher-based LCFA uptake assay, FATP4 expressing 293 cells; type: cell-based; conditions: result in words
Summary of the method: as §1

FATP5 and FATP2 = assay: Inhibition reversibility assay; type: cell-based, human; conditions: 30 min treatment followed by brief washes with PBS
293 cells = assay: XTT toxicity assay, stable 293 cell lines; type: cell-based, human; conditions: 48 hours
Summary of the method: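 Stable 293 cells in DMEM/FBS were incubated overnight in 5% CO2. The indicated test compound or DMSO control was added, and after a further 48 h viability was measured with an XTT kit per the manufacturer's instructions.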

[1] = system: primary mouse hepatocytes from C57Bl/6 animals; assay: Quencher based LCFA uptake assay, wild-type mouse primary hepatocytes; type: cell-based
[2] = system: primary hepatocytes from FATP5-null animals; assay: Quencher based LCFA uptake assay, FATP5-null mouse primary hepatocytes; type: cell-based; conditions: FATP5 KO
Summary of the method: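 Primary hepatocytes from FATP5-null mice were isolated by portal-vein perfusion and collagenase digestion. Viability was checked by trypan blue, and cells were plated on collagen (150,000 cells/well) in DMEM/FBS with insulin-transferrin-selenium overnight. Test compound from DMSO stock in HBSS (20 mM HEPES, 4.5 g/L glucose, 0.1% fatty-acid-free BSA) was applied for 30 min. It was replaced by the same compound in quencher mix with 2 μM C1-BODIPY-C12. Bottom-read fluorescence (ex 488/em 515 nm) was taken every 2 min for 2 h, and velocities were obtained by linear regression.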

[3] = system: primary mouse hepatocytes; assay: XTT viability of primary mouse hepatocytes; type: cell-based; conditions: 48 hour treatment
[4] = system: Mouse primary hepatocytes; assay: Uptake assay of radiolabeled compounds, primary hepatocytes; type: cell-based; conditions: 5 μM DCA
hepatic LCFA uptake = assay: Non-radioactive in vivo hepatic LCFA uptake assay; parameters: species or system mouse
[5] = system: hepatic triglyceride accumulation; assay: Chronic bile acid injection during high-fat diet; type: in vivo, mouse; conditions: 3.2 mg/kg s.c. daily
Summary of the method: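 Individually housed mice on a high-fat diet (60% calories from fat) received daily s.c. injections of test compound, 3.2 mg/kg in 20 μl DMSO, above the right hip for 47 days. Controls received DMSO vehicle. Mice were fasted 4 h and euthanised with CO2, and injection sites were checked for precipitate. Liver lysates were assayed for protein (BCA) and TAG.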

hepatic TAG content = assay: 7 week bile acid supplemented high-fat diet feeding; type: in vivo, mouse
[6] = system: acute liver LCFA absorption; assay: 1 week DCA/high-fat food feeding pilot; type: in vivo, mouse
[7] = system: intestinal fatty acid absorption; assay: Non-radioactive intestinal in vivo LCFA absorption assay; parameters: species or system mouse; conditions: gavage of olive oil/BODIPY-FFA with 0.05% DCA
Summary of the method: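 Mice were gavaged with 200 μl of olive oil/20 μM BODIPY-FFA containing 0% or 0.05% bile acid. Blood was drawn at 0, 30, 60, 120 and 240 min after gavage, and serum fluorescence at 515 nm was read on a plate reader.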

TGR5 = conditions: ref [33], [34]; cited from earlier work
[8] = system: primary human hepatocytes; assay: FACS-based LCFA uptake assay, primary human hepatocytes; type: cell-based; conditions: 10 or 100 μM, viable cells
Summary of the method: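 Suspended primary human hepatocytes were pretreated with test compound at 10 or 100 μM in DMEM (37°C, 5% CO2, 30 min). C1-BODIPY-C12 bound to 0.1% BSA was then added to a final 2 μM for 30 min at 37°C. Uptake was stopped on ice, and cells were centrifuged at 4°C and resuspended in cold PBS. Propidium iodide was added, and mean BODIPY fluorescence of 5000 viable PI-negative cells was taken from histogram plots.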

[9] = oral administration of UDCA; ref [41]; cited from earlier work
NASH = conditions: cited from earlier work
[10] = 0.5mg/g in high fat food, 7 weeks

Sequence of hsFATP4 (Q6P1M0 whole entry): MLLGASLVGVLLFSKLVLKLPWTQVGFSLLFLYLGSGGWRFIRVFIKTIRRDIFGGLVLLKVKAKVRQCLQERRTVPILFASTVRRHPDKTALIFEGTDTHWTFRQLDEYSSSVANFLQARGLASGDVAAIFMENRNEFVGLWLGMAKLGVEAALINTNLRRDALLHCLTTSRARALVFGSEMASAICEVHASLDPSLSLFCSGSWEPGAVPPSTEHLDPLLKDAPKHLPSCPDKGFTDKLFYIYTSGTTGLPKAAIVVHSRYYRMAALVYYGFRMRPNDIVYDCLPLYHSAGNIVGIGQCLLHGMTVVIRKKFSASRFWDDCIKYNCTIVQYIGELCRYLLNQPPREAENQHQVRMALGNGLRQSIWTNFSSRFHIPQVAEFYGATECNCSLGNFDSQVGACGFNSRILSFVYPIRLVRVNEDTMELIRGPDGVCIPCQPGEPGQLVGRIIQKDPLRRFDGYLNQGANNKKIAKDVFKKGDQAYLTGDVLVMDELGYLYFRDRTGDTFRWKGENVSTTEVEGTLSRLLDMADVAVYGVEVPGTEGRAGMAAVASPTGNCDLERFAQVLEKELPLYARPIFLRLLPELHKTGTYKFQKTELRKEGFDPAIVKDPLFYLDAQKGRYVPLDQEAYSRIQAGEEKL

IC50 (human FATP5): 0.19 µM | IC50 (human FATP2): 5 µM | inhibition of LCFA uptake by FATP5-null primary hepatocytes [2]: abolished
Structure (SMILES): C[C@H](CCC(=O)O)[C@H]1CC[C@H]2[C@@H]3CC[C@@H]4C[C@H](O)CC[C@]4(C)[C@H]3C[C@H](O)[C@]12C [DCA, deoxycholic acid]
inhibition of FATP4 LCFA uptake (hsFATP4): neither DCA, UDCA, nor LCA inhibited; also recorded: No inhibition | Reversible Inhibition (FATP5 and FATP2): reversible and Yes | toxicity (XTT assay) (293 cells): did not display any cytotoxicity | inhibition of LCFA uptake by primary mouse hepatocytes [1]: inhibited hepatocyte LCFA uptake significantly | cytotoxicity to primary mouse hepatocytes (XTT) [3]: not associated with toxicity | uptake of 2-deoxy-D-[3H]glucose/glucose mix [4]: without affecting uptake | uptake of radiolabeled fatty acids ([4]; 20 μM fatty acid): inhibit the uptake of a wide range of fatty acids | effect on in vivo hepatic LCFA uptake in FATP5 KO (hepatic LCFA uptake; FATP5 KO mice, 6.4mg/kg): abolished | effect on in vivo hepatic LCFA uptake (hepatic LCFA uptake; WT mice, acute injection): inhibitory effect was observed | acute reduction of hepatic LCFA uptake (hepatic LCFA uptake; in vivo, DCA injections): 31% | body weight ([5]; 47 days): nor did it affect food consumption or body weight | food consumption ([5]; 47 days): nor did it affect food consumption or body weight | respiration ([5]; 47 days): neither triggered an increase in respiration | reduction in the triglyceride content of the liver ([5]; 47 days, WT): 68% | triglyceride content of the liver ([5]; 47 days, WT, vehicle 6.6): 2.1 mg TAG/g protein | liver TAG in FATP5-null animals ([5]; FATP5-null): did not cause a further reduction in liver TAG | body weight (hepatic TAG content; [10]): Neither DCA nor LCA feeding resulted in changes | caloric output over a 36h period (hepatic TAG content; [10]): Neither DCA nor LCA feeding resulted in changes | food intake (hepatic TAG content; [10]): Neither DCA nor LCA feeding resulted in changes | respiratory rate (hepatic TAG content; [10]): Neither DCA nor LCA feeding resulted in changes | lipid droplets in BODIPY-stained liver sections (hepatic TAG content; 0.05% DCA in high-fat diet): markedly reduced lipid droplets | hepatotoxicity or fibrosis (ALT/AST assays, liver morphology) (hepatic TAG content; 0.05% DCA in high-fat diet, 49 days): did not lead to hepatotoxicity or fibrosis | reduction in hepatic TAG content (hepatic TAG content; 0.05% in high-fat diet, 7 weeks): approximately 50% | acute liver LCFA absorption ([6]; DCA 0 to 0.2% in high-fat food): dose dependent reduction | circulating liver enzymes (serum AST) ([6]; DCA 0 to 0.2% in high-fat food): without causing a detectable increase | circulating lipids in the form of TAG and cholesterol ([6]; dietary DCA 0.03%-0.4%): unchanged | intestinal fatty acid absorption (labeled fatty acid in the circulation) [7]: not suppressed; also recorded: no significant effect | TGR5 activation (TGR5): activate TGR5 equally

Structure (SMILES): C[C@H](CCC(=O)O)[C@H]1CC[C@H]2[C@@H]3[C@@H](O)C[C@@H]4C[C@H](O)CC[C@]4(C)[C@H]3CC[C@]12C [UDCA, ursodeoxycholic acid, reference compound]
IC50 (human FATP5): 5 µM | inhibition of FATP4 LCFA uptake (hsFATP4): neither DCA, UDCA, nor LCA inhibited; also recorded: No inhibition | Reversible Inhibition (FATP5 and FATP2): Yes | inhibition of LCFA uptake by primary human hepatocytes [8]: inhibited LCFA uptake | inhibition of LCFA uptake by primary mouse hepatocytes [1]: inhibited LCFA uptake | inhibition of LCFA uptake by FATP5-null primary hepatocytes [2]: failed to inhibited LCFA uptake | cytotoxicity to primary mouse hepatocytes (XTT) [3]: without any detectable cytotoxic effects | circulating UDCA levels [9]: over 17 μM | effect on hepatosteatosis and NASH versus placebo (NASH; 13–15 mg/kg/day over 2 years, 166 patients, ref [43]): did not produce an effective result as compared to placebo | overall histology (NASH; 23–28 mg/kg/day for 18 months, 185 NASH patients, ref [44]): failed to improve the overall histology
